In ChEMBL document CHEMBL5154720, “In silico screening-based discovery of novel covalent inhibitors of the SARS-CoV-2 3CL protease” (Eur J Med Chem, 2022):
pIC50: −log10 of the molar value.

Columns and labels:
[1] = molecular target: Replicase polyprotein 1ab (Severe acute respiratory syndrome coronavirus 2, UniProt P0DTD1); test: Inhibition of SARS-CoV-2 3CL protease using MCA-AVLQSGFR-Lys(Dnp)-Lys-NH2 fluorogenic peptide as substrate incubated for 30 mins and measured by FRET assay
[2] = molecular target: Replicase polyprotein 1ab (Severe acute respiratory syndrome coronavirus 2) (UniProt P0DTD1); test: Inhibition of SARS-CoV-2 3CL protease using MCA-AVLQSGFR-Lys(Dnp)-Lys-NH2 fluorogenic peptide as substrate incubated for 30 mins at 50 uM and measured by FRET assay relative to control
Method in brief: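 Recombinant SUMO-tag-cleaved 3CLpro (E. coli BL21(DE3), Ni-NTA, Q-Sepharose, size exclusion), 50 nM final, preincubated 30 min with compound in 50 mM Tris pH 7.3, 1 mM EDTA; reaction started with 20 μM final FRET substrate. Fluorescence 320/405 nm read every 30 s for 5 min; initial velocity relative to DMSO control. Mean ± SD of three independent experiments.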

Row | SMILES | pIC50 [1] | inhibition [2] [%]
1 | NC(=O)CN1C(=O)C(O)(CC(=O)/C=C\c2ccc3c(c2)OCO3)c2ccccc21 (stereo unspecified) | 4.44 | 55.2
2 | O=C(/C=C/c1cn(CC(O)CN2CCOCC2)c2ccccc12)c1cccs1 (stereo unspecified) |  | 22.3
3 | Cn1c(CN2CCC(C(N)=O)CC2)c(C#N)c2ccccc21 |  | 24.1
4 | NS(=O)(=O)c1ccc(NC(=O)C(=O)c2ccc[nH]2)cc1 |  | 31.4
5 | O=C(CC1C(=O)NCCN1C(=O)CCl)Nc1cccc(Cl)c1 (stereo unspecified) | 5.07 | 87.6
6 | Cc1cccc(C)c1NC(=O)CSc1nc2c(cc1C#N)C(=O)CCC2 |  | 15.2
7 | CC1=C(C#N)C(=O)N(CCCO)C(=O)/C1=N\Nc1ccc(Br)cc1C(=O)O | 4.72 | 65.5
8 | CN(C(=O)CN1CC(C=O)c2ccccc21)c1ccccc1 (stereo unspecified) |  | 32.6
